ChEMBL document CHEMBL1157677, “Silicon switch approach in TRPV1 antagonist MK-056 and its analogues” (Bioorg Med Chem, 2010)

Legend:
[1] = biological target: T1, Transient receptor potential cation channel subfamily V member 1 (Rattus norvegicus, UniProt O35433); assay: Antagonist activity at TRPV1 in Sprague-Dawley rat DRG neuron assessed as reduction of capsaicin-stimulated intracellular 45Ca2+ influx by scintillation counting; assay type: functional, cell-based
Outline: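 Neonatal rat spinal DRG neurons, dissociated with collagenase then trypsin (30 min each, 37 °C), cultured 3 days in horse-serum DME/F12 with C6-glioma-conditioned medium. Neurons were given ⁴⁵Ca²⁺ plus capsaicin with compound for 10 min at room temperature in HEPES (10 mM, pH 7.4) Ca/Mg-free HBSS, then washed and dried.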

[2] = biological target: T1, Transient receptor potential cation channel subfamily V member 1; assay: Agonist activity at TRPV1 in Sprague-Dawley rat DRG neuron assessed as intracellular 45Ca2+ influx by scintillation counting; assay type: functional, cell-based
[3] = biological target: Transient receptor potential cation channel subfamily V member 1 (Rattus norvegicus) (UniProt O35433); assay: Ratio of compound IC50 to ATC-120 IC50 for TRPV1 in Sprague-Dawley rat DRG neuron
Transient receptor potential cation channel subfamily V member 1 (Rattus norvegicus), sequence (O35433 whole entry): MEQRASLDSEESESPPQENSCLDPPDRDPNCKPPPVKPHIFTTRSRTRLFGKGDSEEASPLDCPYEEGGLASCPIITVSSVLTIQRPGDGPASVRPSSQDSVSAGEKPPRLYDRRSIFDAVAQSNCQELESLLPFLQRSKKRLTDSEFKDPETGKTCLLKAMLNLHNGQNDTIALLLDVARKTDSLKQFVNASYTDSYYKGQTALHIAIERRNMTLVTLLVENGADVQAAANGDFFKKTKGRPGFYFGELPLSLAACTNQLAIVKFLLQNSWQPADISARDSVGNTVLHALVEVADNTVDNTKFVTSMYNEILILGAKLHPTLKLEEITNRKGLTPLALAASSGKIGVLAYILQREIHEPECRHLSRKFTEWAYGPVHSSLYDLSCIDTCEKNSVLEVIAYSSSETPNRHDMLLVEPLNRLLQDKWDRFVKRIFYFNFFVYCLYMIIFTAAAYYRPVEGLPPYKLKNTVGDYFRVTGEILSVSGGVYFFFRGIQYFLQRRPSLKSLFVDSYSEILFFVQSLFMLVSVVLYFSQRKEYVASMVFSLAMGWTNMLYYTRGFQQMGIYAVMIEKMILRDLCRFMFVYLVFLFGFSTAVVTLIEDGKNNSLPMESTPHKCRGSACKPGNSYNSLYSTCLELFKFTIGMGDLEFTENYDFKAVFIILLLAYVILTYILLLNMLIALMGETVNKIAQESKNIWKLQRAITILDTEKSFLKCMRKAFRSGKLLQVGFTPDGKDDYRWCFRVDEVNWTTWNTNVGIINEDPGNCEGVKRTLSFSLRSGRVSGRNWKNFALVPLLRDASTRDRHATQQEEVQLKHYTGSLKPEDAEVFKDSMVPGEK

[4] = biological target: Transient receptor potential cation channel subfamily V member 1 (Rattus norvegicus) (UniProt O35433); assay: Ratio of compound IC50 to SC-0030 IC50 for TRPV1 in Sprague-Dawley rat DRG neuron

T1 sequence (O35433 whole entry): as above

| SMILES | IC50 [1] [nM] | EC50 [2] [nM] | Ratio IC50 [3] | Ratio IC50 [4] |
| --- | --- | --- | --- | --- |
| C[Si](C)(C)c1ccc(CNC(=S)NCc2ccc(NS(C)(=O)=O)cc2)cc1 | 150 | > 100000 | – | – |
| CC[Si](CC)(CC)c1ccc(CNC(=S)N[C@H](C)c2ccc(NS(C)(=O)=O)cc2)cc1 | 1500 | > 100000 | – | – |
| CC[Si](C)(C)c1ccc(CNC(=S)NCc2ccc(NS(C)(=O)=O)cc2)cc1 | 1200 | > 100000 | – | – |
| CC[Si](C)(C)c1ccc(CNC(=S)N[C@H](C)c2ccc(NS(C)(=O)=O)cc2)cc1 | 670 | > 100000 | – | – |
| CC[Si](CC)(CC)c1ccc(CNC(=S)NCc2ccc(NS(C)(=O)=O)cc2)cc1 | 3100 | > 100000 | – | – |
| CC(C)(C)c1ccc(CNC(=S)NCc2ccc(NS(C)(=O)=O)c(F)c2)cc1 | 40 | > 100000 | – | – |
| C[C@@H](NC(=S)NCc1ccc(C(C)(C)C)cc1)c1ccc(NS(C)(=O)=O)cc1 | 50 | > 100000 | – | – |
| C[C@@H](NC(=S)NCc1ccc([Si](C)(C)C)cc1)c1ccc(NS(C)(=O)=O)cc1 | 210 | > 100000 | 4 | 4 |
| C[Si](C)(C)c1ccc(CNC(=S)NCc2ccc(NS(C)(=O)=O)c(F)c2)cc1 | 160 | > 100000 | 4 | 4 |
